This excerpt belongs to a sample that is enriched for hits.
HCT116 bCat-KO: primary screen for growth suppressors in beta-catenin knockout HCT116 cells (colon tumor, human); viability, % at 10 µM; 140,000 compounds, 1.5% hits; HCT116 beta-catenin knockout viability, CellTiter-Glo, 60 h; stronger effect = lower value;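 active = viability at or under a set limit, the compound median less 4 SD, cut at about 6% in these data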
HCT116 PTEN-null: growth suppression of PTEN-null HCT116, primary screen, cell-based, CellTiter-Glo; AID 827, 2007; viability, % at 10 µM; HCT116 PTEN-null viability, 60 h; stronger effect = lower value; 140,000 compounds, 1.2% hits;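 active = viability at or below a set limit, 4 SD under the median of all tested compounds, cut at about 3.7% in these data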;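 also: PTEN knockout HCT116 line with beta catenin targeted HCT116 as companion control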
Fibroblast inh: antiproliferative effect on LL 47 fibroblasts – human, LL 47 cells, CellTiter-Glo luminescence, primary screen; LL 47 human lung fibroblast viability, ATP luminescence; stronger effect = lower value; viability, % at 10 µM; 85,000 compounds, 1.1% hits; AID 719, 2007;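 active = viability at or below 50% in the single dose screen; inactive = viability above 50%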;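 also: compound exposure lasted 72 h before the ATP readout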
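Test system: LL 47 human lung fibroblasts / Incubation: 72 h compound exposure at 37 °C after overnight plating / Technique: luminescent ATP detection, CellTiter-Glo / Compound dosing: 0.1% DMSO in all compound wells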
H69AR growth 86K: proliferation blockers of H69AR lung cancer cells, primary screen, cell-based, human, 86K library; H69AR lung tumor viability, ATP luminescence, 72 h; stronger effect = lower value; viability, % at 10 µM; 85,000 compounds, 6% hits;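 active = viability at or below 40%; inactive = viability above 40%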;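 also: multidrug resistant small cell line overexpressing MRP-1 efflux transporter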
HUVEC prolif 384: inhibitors of HUVEC proliferation, primary screen, cell-based, 384-well | CellTiter-Glo luminescence, 72 h; stronger effect = lower value | viability, % at 10 µM (by protocol) | 86,000 compounds, 1.1% hits | AID 648, 2007;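 active = viability at or below 30%; inactive = viability above 30%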
Each line names hits and unclear results; the compound was inactive in the other large screens.

CC(C)NS(=O)(=O)c1cccc2nsnc12	none
O=c1cc(/C=C/c2cccs2)[nH]c2ccccc12	H69AR growth 86K 25
NC(=O)c1cc(-c2ccccc2)nc(N2CCOCC2)n1	none
O=C(c1ccco1)N1CCN(Cc2nnnn2CCc2ccccc2)CC1	none
COc1cccc(-c2nc(NCCN3CCOCC3)c3ccccc3n2)c1O	H69AR growth 86K 8.3
Cc1ccc(-n2c(C)cc(C3N=C(N)Nc4nc5ccccc5n43)c2C)c(C)c1 (stereo not drawn)	H69AR growth 86K 32.6, HUVEC prolif 384 16.0
O=C1N(Nc2ccccc2)C(c2ccc(Br)cc2)C12CCCC2 (stereo not drawn)	none
CCCCOC(=O)C(C)Oc1ccc(=O)n(-c2ccccc2)n1 (stereo not drawn)	none
CCOC(=O)Cn1c(=O)oc2cc(S(=O)(=O)Nc3cc(Cl)ccc3OC)ccc21	none
Cc1cccc(C(=O)Nc2sc(C)c(-c3ccccc3)c2C#N)c1	none (no result: Fibroblast inh, H69AR growth 86K, HUVEC prolif 384)
COc1ccccc1/C=C/C1(C(=O)NC2CCCC2)CC(=O)N1c1ccc(F)cc1 (stereo not drawn)	Fibroblast inh 1.9, H69AR growth 86K 0.5
CCN1C(=O)/C(=C/c2cccs2)S/C1=N\S(=O)(=O)c1ccc(C)cc1	none (no result: Fibroblast inh, H69AR growth 86K, HUVEC prolif 384)
Cc1noc(C)c1C(=O)OCC(=O)NC1CC1	none (no result: Fibroblast inh, H69AR growth 86K, HUVEC prolif 384)
CCCCCCOc1ccc(/C=c2\s/c(=C(/C#N)C(=O)NCc3ccco3)n(-c3ccccc3)c2=O)cc1	HCT116 bCat-KO 4.7 (no result: Fibroblast inh, H69AR growth 86K, HUVEC prolif 384)
CCc1nnc(NC(=O)CSc2nc(C)c3c(c2C#N)CCCC3)s1	H69AR growth 86K 24
O=C(Nc1ccc([N+](=O)[O-])cc1)Nc1ccc(OC(F)F)c(Cl)c1	HCT116 bCat-KO 1.0, HCT116 PTEN-null 1.1 (no result: Fibroblast inh, H69AR growth 86K, HUVEC prolif 384)
COc1ccc(CNc2cc(C)nc3ncnn23)c(OC)c1	none
Cc1nnc(NC(=O)c2c(-c3ccccc3)noc2C)s1	none
COC(C(=O)Nc1ccccc1F)c1ccccc1 (stereo not drawn)	none
COc1cccc(C2=CC(c3cccc(OC)c3OC)n3nnnc3N2)c1 (stereo not drawn)	none (no result: Fibroblast inh, H69AR growth 86K, HUVEC prolif 384)
Cc1cc(N=Cc2c(O)n(-c3ccc4c(c3)OCO4)c(=O)c3ccccc23)ccn1	H69AR growth 86K 21.3
COc1ccc(-c2csc3ncnc(NCCN4CCOCC4)c23)cc1	H69AR growth 86K 21
c1ccc(-c2csc3ncnc(NCCN4CCOCC4)c23)cc1	none
Cc1sc2ncn(CC(=O)NCCc3ccccc3)c(=O)c2c1C	none
COC(=O)COc1ccc(S(=O)(=O)NCc2ccncc2)cc1	HCT116 bCat-KO 1.1
CC(C)(C)n1nnnc1C(c1cccs1)N(Cc1ccccc1)Cc1cccnc1 (stereo not drawn)	none
Cc1ccccc1-n1cnc2cc(NCc3cccs3)ccc21	H69AR growth 86K 20
O=[N+]([O-])c1cc(-c2ncccn2)c([N+](=O)[O-])s1	HCT116 bCat-KO 2.2 (no result: Fibroblast inh, H69AR growth 86K, HUVEC prolif 384)
O=C(NCc1ccco1)c1ccc(Cn2c(=O)c3ccccc3n(Cc3cccc(Cl)c3)c2=O)cc1	H69AR growth 86K 30.9
Cc1ccc(-c2nc(NCCN3CCOCC3)c3ccccc3n2)cc1	none
CC(=O)N/C(=C\c1ccccc1)C(=O)OCC(=O)NC1CCCC1	none (no result: Fibroblast inh, H69AR growth 86K, HUVEC prolif 384)
COc1ccc(S(=O)(=O)Nc2cc(Sc3ncn[nH]3)c(O)c3ccccc23)cc1	HCT116 bCat-KO 1.7, HCT116 PTEN-null 2.5 (no result: Fibroblast inh, H69AR growth 86K, HUVEC prolif 384)
CCCn1nc(C(=O)N2CC(=O)Nc3ccccc32)c2ccccc2c1=O	H69AR growth 86K 25
COc1cccc(/C=N/NC(N)=S)c1OS(=O)(=O)c1ccccc1	none
CS(=O)(=O)Cc1nc2ccccc2oc1=O	H69AR growth 86K 22
COc1ccc(NS(=O)(=O)c2cc(OC)ccc2NC(=O)c2cc(C)oc2C)cc1	H69AR growth 86K 21
Cc1ccc(C)c(OCCOCCN2CC(C)OC(C)C2)c1C (stereo not drawn)	none
CCCCNc1cc(C)nc(NCc2ccccc2)n1	HCT116 bCat-KO 1.3, HCT116 PTEN-null 1.5, H69AR growth 86K 9.9, HUVEC prolif 384 4.4
c1ccc(CSc2nnc(-c3cccnc3)o2)cc1	H69AR growth 86K 34
COc1cc2c(O)c3c(c(-c4ccc5c(c4)OCO5)c2cc1OC)C(=O)OC3	HCT116 bCat-KO 2.5, HCT116 PTEN-null 2.6, Fibroblast inh 11, H69AR growth 86K 3.6, HUVEC prolif 384 2.6
N#C/C(=C\Nc1ccc2c(c1)OCCO2)c1nc2ccccc2[nH]1	H69AR growth 86K 19.3
O=C1c2cccc3c(N4CCCCC4)ccc(c23)C(=O)N1c1ccccn1	none (no result: Fibroblast inh, H69AR growth 86K, HUVEC prolif 384)
O=c1c2ccccc2nc(N/N=C/c2c(O)ccc3ccccc23)n1O	none (no result: Fibroblast inh, H69AR growth 86K, HUVEC prolif 384)
COc1cc(CNCCN2CCOCC2)ccc1OCc1ccc(Cl)cc1	none (no result: Fibroblast inh, H69AR growth 86K, HUVEC prolif 384)
CCOc1cc(CNCCc2ccc(S(N)(=O)=O)cc2)ccc1OCc1ccc(Cl)cc1	HCT116 bCat-KO 1.4, HCT116 PTEN-null 1.7 (no result: Fibroblast inh, H69AR growth 86K, HUVEC prolif 384)
Nc1ccc(N2CCCCC2)cc1N1CCCCC1	HCT116 bCat-KO 3.2, HCT116 PTEN-null 2.5 (no result: Fibroblast inh, H69AR growth 86K, HUVEC prolif 384)
CCOC(=O)CNC(=O)c1ccccc1	none
O=C(CSc1nccn1-c1ncc(C(F)(F)F)cc1Cl)c1ccc(Br)cc1	none (no result: Fibroblast inh, H69AR growth 86K, HUVEC prolif 384)
CCCOc1c(OC)cccc1C1CC(=O)Nc2cc3c(cc21)OCO3 (stereo not drawn)	H69AR growth 86K 17
CC1Oc2ccccc2C=C1/C=C1/SC(N2CCOCC2)=NC1=O (stereo not drawn)	none (no result: Fibroblast inh, H69AR growth 86K, HUVEC prolif 384)
Cc1sc2nc(SCC(=O)NCc3ccco3)n(Cc3ccccc3)c(=O)c2c1C	H69AR growth 86K 3.1, HUVEC prolif 384 30
O=C(/C=C/c1ccc(Br)cc1)c1ccc(NC2=NCCCS2)cc1	HCT116 bCat-KO 3.2, HCT116 PTEN-null 2.4 (no result: Fibroblast inh, H69AR growth 86K, HUVEC prolif 384)
CCC(C)[C@H](NC(=O)Nc1cccc(OC)c1)C(=O)OC (stereo partly drawn)	none
COc1cccc(C(=O)CSc2nnc(-c3cccs3)o2)c1	none
CCOC(=O)c1c(NC(=O)c2cc(C(C)C)on2)sc(C(C)=O)c1C	none
Cc1ccc(S(=O)(=O)N2CCN(C(=O)CN3CCOCC3)C2c2ccccc2)cc1 (stereo not drawn)	H69AR growth 86K 7.1
Cc1cc(NC(=O)CCNS(=O)(=O)c2cc(Br)cnc2N)ccc1Br	H69AR growth 86K 31
C=CCOc1ccc(/C=N/NC(=O)CN(c2cc(Cl)ccc2OC)S(=O)(=O)c2ccc(C)c([N+](=O)[O-])c2)cc1	none (no result: Fibroblast inh, H69AR growth 86K, HUVEC prolif 384)
O=C1C2C3C=CC(C3)C2C(=O)N1CNc1ccc(O)cc1 (stereo not drawn)	H69AR growth 86K 28.9
CC(C)(C)S(=O)(=O)c1cnc2c(-c3ccc(F)cc3)cnn2c1N	none (no result: Fibroblast inh, H69AR growth 86K, HUVEC prolif 384)
COc1cc(CNCCc2c[nH]c3ccccc23)ccc1OCc1ccccc1F	HCT116 bCat-KO 1.4, HCT116 PTEN-null 1.6 (no result: Fibroblast inh, H69AR growth 86K, HUVEC prolif 384)
NNC(=O)COc1cccc2cccnc12	none
COc1ccccc1C(=O)O/N=C(/C)c1ccc(N2C(=O)C3CCCCC3C2=O)cc1 (stereo not drawn)	none (no result: Fibroblast inh, H69AR growth 86K, HUVEC prolif 384)
COCCCN1CN(Cc2ccccc2)CNC1=S	none (no result: Fibroblast inh, H69AR growth 86K, HUVEC prolif 384)

Screening results deposited in PubChem by SRMLSC.
